Test results reported in ChEMBL document CHEMBL1156396, “Antifungal alkyl amino alcohols from the tropical marine sponge Haliclona n. sp” (2001).
Activity calls are given as the source filed them. The calls are words filed in the database; no cut-off is given here.

Legend:
[1] = tested on: Escherichia coli; experiment: Antibacterial activity against Escherichia coli at 0.12 mg after 24 hrs by paper disk assay; assay type: functional, organism-based
Procedure, shortened: (§1)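 Paper disk diffusion: 6 mm diameter disks loaded with 0.12 mg test substance, placed on plates seeded with the test organism and incubated 24 h at 28 °C; activity scored as diameter of growth-inhibition zone (mm).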

[2] = tested on: Bacillus subtilis; experiment: Antibacterial activity against Bacillus subtilis at 0.12 mg after 24 hrs by paper disk assay; assay type: functional; procedure, shortened: as §1
[3] = tested on: Candida albicans; experiment: Antifungal activity against Candida albicans at 0.12 mg after 24 hrs by paper disk assay; assay type: functional, organism-based; procedure, shortened: as §1
[4] = tested on: Trichophyton mentagrophytes; experiment: Antifungal activity against Trichophyton mentagrophytes at 0.12 mg after 24 hrs by paper disk assay; assay type: functional; settings: for zone of inhibition at 120 µg/disc: read-out: IZ; procedure, shortened: as §1
[5] = tested on: Amorphotheca resinae; experiment: Antifungal activity against Cladosporium resinae at 0.12 mg after 24 hrs by paper disk assay; assay type: functional; settings: for zone of inhibition at 120 µg/disc: read-out: IZ; procedure, shortened: as §1

Row | Compound | inhibition zone (IZ) [1] | inhibition zone (IZ) [2] | inhibition zone (IZ) [3] | inhibition zone (IZ) [4] | inhibition zone (IZ) [5] | zone of inhibition at 120 µg/disc ([2]; read-out: IZ) | zone of inhibition at 120 µg/disc [4] | zone of inhibition at 120 µg/disc [5]
1 | C=CCCCCCCCCC[C@@H](O)[C@H](C)NC(C)=O | inactive | inactive | inactive | inactive | inactive |  |  | 
2 | CCCCCCCC/C=C\C[C@@H](O)[C@H](C)N | Active | Active | Active | Active | Active |  |  | 
3 | C=CCCCCCCCCC[C@@H](OC(C)=O)[C@H](C)NC(C)=O [DIACETYL HALAMINOL A] | inactive |  | inactive | inactive | inactive | 7 mm |  | 
4 | C=CCCCCCCCCC[C@@H](O)[C@H](C)N [HALAMINOL A] | Active | Active | Active |  |  |  | 10 mm | 10 mm
5 | C=CCCCCCCC[C@@H](O)[C@H](C)N [HALAMINOL B] | Active | Active | Active |  |  |  | 10 mm | 10 mm
